Measurements reported in ChEMBL document CHEMBL1145161, “Inhibitors of Trypanosoma cruzi trypanothione reductase revealed by virtual screening and parallel synthesis” (J Med Chem, 2005).

Experiments:
[1] = target: Trypanothione reductase (Trypanosoma cruzi) (UniProt P28593); assay: Inhibitory activity (100 uM) against recombinant Trypanosoma cruzi trypanothione reductase was determined in presence of Trypanothione disulfide (40 uM)
Summary of the method: (§1)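 Recombinant T. cruzi TR, 10–15 mU, in 40 mM Hepes, 1 mM EDTA, pH 7.5, 25 °C, 100 μM NADPH; activity at fixed TS2 (40 or 110 μM) without and with 100 μM inhibitor; TS2 starts reaction, A340 decrease monitored; DMSO controls where needed. Inhibitor stocks 4 mM in DMSO or water.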

[2] = target: Trypanothione reductase (Trypanosoma cruzi) (UniProt P28593); assay: Inhibitory activity (100 uM) against recombinant Trypanosoma cruzi trypanothione reductase was determined in presence of Trypanothione disulfide (110 uM); summary of the method: as §1
[3] = target: Trypanothione reductase (Trypanosoma cruzi) (UniProt P28593); assay: (§2) Inhibitory constant against recombinant Trypanosoma cruzi trypanothione reductase was determined photometrically at 25 degree C in TR assay buffer (40 mM Hepes, 1 mM EDTA, pH 7.5)
Summary of the method: (§3)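 Spectrophotometric TR assay at 25 °C, 40 mM Hepes, 1 mM EDTA, pH 7.5; 100 μM NADPH, 10–15 mU TR; reaction started with TS2, A340 decrease followed. TS2 varied at several fixed inhibitor concentrations (e.g. 5, 10, 20 μM); Ki from slopes and x-axis intercepts of Lineweaver–Burk plots, Dixon plots also used; data at least in duplicate.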

[4] = target: T1, Glutathione reductase, mitochondrial (Homo sapiens) (UniProt P00390); assay: Inhibitory activity against human Glutathione reductase relative to GSSG (100 uM)
T1 sequence (whole entry): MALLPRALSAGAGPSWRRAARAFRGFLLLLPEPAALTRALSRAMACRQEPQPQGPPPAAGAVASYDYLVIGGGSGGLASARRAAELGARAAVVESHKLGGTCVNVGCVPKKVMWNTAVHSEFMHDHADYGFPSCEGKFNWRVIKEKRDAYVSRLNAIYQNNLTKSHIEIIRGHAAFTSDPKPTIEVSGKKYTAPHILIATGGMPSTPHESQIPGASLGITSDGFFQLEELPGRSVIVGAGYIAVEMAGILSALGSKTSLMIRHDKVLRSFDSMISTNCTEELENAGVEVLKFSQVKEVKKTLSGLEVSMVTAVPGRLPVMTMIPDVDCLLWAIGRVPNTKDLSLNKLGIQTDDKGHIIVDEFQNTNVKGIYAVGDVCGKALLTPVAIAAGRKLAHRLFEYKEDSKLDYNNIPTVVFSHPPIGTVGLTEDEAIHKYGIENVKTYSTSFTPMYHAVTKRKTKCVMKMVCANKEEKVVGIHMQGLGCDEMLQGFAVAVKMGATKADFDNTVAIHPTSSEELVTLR

Trypanothione reductase [5] = target: T2, Trypanothione reductase (Trypanosoma cruzi, UniProt P28593); assay: as §2; summary of the method: as §3
T2 sequence (P28593 whole entry): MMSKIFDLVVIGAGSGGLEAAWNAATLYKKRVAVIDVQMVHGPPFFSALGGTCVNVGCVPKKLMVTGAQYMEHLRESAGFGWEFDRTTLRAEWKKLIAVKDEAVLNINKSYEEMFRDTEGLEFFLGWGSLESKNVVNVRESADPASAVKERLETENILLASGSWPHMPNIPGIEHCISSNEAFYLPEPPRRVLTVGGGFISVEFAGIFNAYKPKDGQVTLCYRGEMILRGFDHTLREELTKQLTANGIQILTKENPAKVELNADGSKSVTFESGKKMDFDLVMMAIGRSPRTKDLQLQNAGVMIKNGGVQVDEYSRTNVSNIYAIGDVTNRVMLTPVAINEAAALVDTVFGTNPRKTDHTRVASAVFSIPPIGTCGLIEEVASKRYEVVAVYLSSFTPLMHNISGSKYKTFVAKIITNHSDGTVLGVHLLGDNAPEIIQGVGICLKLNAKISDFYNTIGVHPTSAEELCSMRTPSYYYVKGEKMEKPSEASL

[6] = target: T3, Glutathione reductase, mitochondrial (Homo sapiens, UniProt P00390); assay: (§4) Inhibitory constant against human glutathione reductase
T3 sequence (P00390 whole entry): T1 sequence (whole entry)
Summary of the method: (§5)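 Human GR kinetics in phosphate/KCl/EDTA buffer pH 6.9 at 25 °C, 100 μM NADPH, 5–10 mU GR; GSSG varied (40–1000 μM) at two fixed inhibitor levels, 120 and 240 μM; DMSO controls.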

Trypanothione reductase [7] = target: T2, Trypanothione reductase; assay: Competitive inhibitory constant against recombinant Trypanosoma cruzi trypanothione reductase was determined photometrically at 25 degree C in TR assay buffer (40 mM Hepes, 1 mM EDTA, pH 7.5); summary of the method: as §3
[8] = target: T1, Glutathione reductase, mitochondrial (Homo sapiens); assay: as §4; summary of the method: as §5
[9] = target: T1, Glutathione reductase, mitochondrial (Homo sapiens); assay: Percent inhibition of human glutathione reductase at 100 uM relative to 100 uM GSSG

Trypanothione reductase (Trypanosoma cruzi), sequence (P28593 whole entry, looked up): as the sequence (P28593 whole entry) above

inhibition [1]	inhibition [2]	Compound	also measured
95%	90%	COc1cc(C(=N)Nc2ccc(Oc3ccc(NC(=N)c4ccc(OCc5ccccc5)c(OC)c4)cc3)cc2)ccc1OCc1ccccc1	Ki' [3]: 22 µM; inhibition [4]: 45%
80%	69%	N=C(CCCCCCCC(=N)NCC#Cc1ccccc1)NCC#Cc1ccccc1	inhibition [4]: 5%; Ki (Trypanothione reductase [7]): 6 µM
14%	< 10%	N=C(NCCOCCOCCNC(=N)c1cccs1)c1cccs1	–
15%	< 10%	N=C(NCCCCCCCCNC(=N)c1cccs1)c1cccs1	–
94%	97%	COc1cc(C(=N)NC2CCC(CC3CCC(/N=C(\N)c4ccc(OCc5ccccc5)c(OC)c4)CC3)CC2)ccc1OCc1ccccc1 (stereo not given)	inhibition [9]: 35%; Ki' [3]: 16 µM; Ki (Trypanothione reductase [5]): 2000 nM
92%	85%	COc1cc(C(=N)NCCCCCCCCN=C(N)c2ccc(OCc3ccccc3)c(OC)c2)ccc1OCc1ccccc1	Ki' [3]: 47 µM

The next lines start with the molecule.

Compound	inhibition [1]	inhibition [2]	also measured
N=C(Nc1ccc(Oc2ccc(NC(=N)c3cccs3)cc2)cc1)c1cccs1	11%	12%	–
N=C(NCCOCCOCCNC(=N)c1cnccn1)c1cnccn1	11%	< 10%	–
N=C(NCCc1cccnc1)c1sccc1Br	14%	15%	–
CN1CCN(CCC/N=C(\N)c2cccs2)CC1	< 10%	< 10%	–
COc1cc(C(=N)NCCCCCCCCNC(=N)c2ccc(OCc3ccccc3)c(OC)c2)ccc1OCc1ccccc1	–	–	Ki (Trypanothione reductase [5]): 5000 nM
COc1cc(C(N)=Nc2ccc(Oc3ccc(N=C(N)c4ccc(OCc5ccccc5)c(OC)c4)cc3)cc2)ccc1OCc1ccccc1	–	–	Ki (Trypanothione reductase [5]): 2000 nM
[H]/N=C(\N/C(=N/[H])NCCCCCCNC(=N)NC(=N)Nc1ccc(Cl)cc1)Nc1ccc(Cl)cc1 [CHLORHEXIDINE]	–	–	Ki (Trypanothione reductase [5]): 2000 nM; Ki [6]: 192 µM
CN1CCN(CCC/N=C(\N)c2sccc2Br)CC1	< 10%	< 10%	–
CN1CCN(CC/N=C(\N)c2ccc3[nH]ccc3c2)CC1	39%	31%	–
N=C(NCCCCCCNC(=N)NC(=N)Nc1ccc(Cl)cc1)NC(=N)Nc1ccc(Cl)cc1	–	–	Ki' [8]: 210 µM
N=C(NC1CCC(CC2CCC(NC(=N)c3cnccn3)CC2)CC1)c1cnccn1 (stereo not given)	< 10%	< 10%	–
N=C(NCCc1cccnc1)c1cccs1	< 10%	< 10%	–
N=C(NC1CCC(CC2CCC(NC(=N)c3cccs3)CC2)CC1)c1cccs1 (stereo not given)	17%	16%	–
O=C(Cc1cccc2ccccc12)NCCNC(=O)C1(NC(=O)C(=O)c2ccc([N+](=O)[O-])cc2)CCNCC1	–	–	Ki' [3]: 8.5 µM; Ki (Trypanothione reductase [5]): 6200 nM
